Source: the EternaBench riboswitch data

Tested on: MS2 coat protein
Assay: apparent Kd, MS2 coat protein; higher = weaker binding; RNA-MaP array; tryptophan 2.4 mM where present
In short: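 Designs were transcribed by stalled E. coli RNA polymerase on Illumina sequencing-chip clusters. They were titrated with SNAP-549-labelled MS2 coat protein from 0.7 or 1.5 nM, doubling to 3 µM, without and then with constant ligand. Buffer: 100 mM Tris-HCl pH 7.5, 80 mM KCl, 4 mM MgCl2, BSA, DTT, yeast tRNA, Tween-20. Green signal was normalised to red-channel RNA signal and control-cluster median Fmax. Apparent Kd is the median of filtered per-cluster binding-curve fits.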

[1] = designed as: OFF switch for tryptophan, no ligand
[2] = ligand present: tryptophan, designed as: OFF switch for tryptophan
[3] = designed as: ON switch for tryptophan, no ligand
[4] = ligand present: tryptophan, designed as: ON switch for tryptophan

Sequence	apparent Kd [1] [nM]	apparent Kd [2] [nM]	apparent Kd [3] [nM]	apparent Kd [4] [nM]
UAUAUAUAUCACGAACUGUGGUGUAUGUCCCGAGGACCGGUACGGCCGCCACUCGCGUGGUUCCACAUGAGGAUCACCCAUGUUG	18.9	22.7		
GGUUACUCUACGGCCGCCACUGGGCAUGUAAAUAACAUGAGGAUCACCCAUGUGGAAUAAAAUUACAGGACCGGGUAGUGUAACC			254	40.2
AUGGUCGACGAUCUGCGAAAAGCAGAUCGACGAGGACCGGUACGGCCGCCACUCGUGUUCAUUAAACAUGAGGAUCACCCAUGUA			48.8	21.1
ACCUCAUAGGCGGCCGCCACUGUAAUGACUACGUCAAACAUGAGGAUCACCCAUGUAGUCAAUCACAGGACCGGGUCAUGGGUAG			39.1	23.9
AAAUUAUAGGCGGCCGCCACUAGAGUUAGGCUUAUGUACUGGGUAACAUGAGGAUCACCCAUGUAUAGGACCGGGCCAUAAUAAA			53.5	52.6
UGUCGGCGAAAGUUGGCGUGUCUUGCUGGUCGAGGACCGGUACGGCCGCCACUCGAUCCUUCGCACAUGAGGAUCACCCAUGUUG			25.5	28.5
UGCAUGAGGAUCGCCCGUGUCGAGCCGGUGCGAGGACCGGUACGGCCGCCACUCGAGACAUGAGGAUCACCCAUGUUGUGCGUGA	56.5	91.4		
UACUUGCUGACGGCCGCCACUAGAACAUGAGGAUCACCCAUGUAAGUGGUUGGUUCAUGGGUGACUAGGACCGGGUCAGCAAGAU	32.3	37.3		
UUAUAAGUACCGGUCCUCAGAUCCUCAUGACGAGGACCGGUACGGCCGCCACUCGAAACAUGAGGAUCACCCAUGUAAUAAUACC	37.5	29.1		
CCGCACAUGAGGAUCACCCAUGUCCGGGUUCGAGGACCGGUACGGCCGCCACUCGGACAUGUGCGCCCUUCAUGCACUGUAUAAA			129	60.9
CCAUAAGUACCGGUCCUCAGAUCCUCAUGACGAGGACCGGUACGGCCGCCACUCGAAACAUGAGGAUCACCCAUGUAAUAAUAUC	30.6	24.6		
UAUCUACAUAUAUAGGUUAUUCGAUUAUUUCGAGGACCGGUACGGCCGCCACUCGUUAACAUAUACAUGAGGAUCACCCAUGUUA			15.4	14.5
AAUACCGGUCCUCGAAGGUGAUCCUCAUAACGAGGACCGGUACGGCCGCCACUCGAUAACAUGAGGAUCACCCAUGUAAUAAUAA	187	138		
CUCAUCCACGCGGCCGCCACUAUAUUGUGGUGUGAAUGUGUCGUAAUACAUGAGGAUCACCCAUGUAGGACCGGGCGUGGAUGAG	20.1	32.9		
CUAGAUGGAAACGUCUGGACGCACAAGCGACGAGGACCGGUACGGCCGCCACUCGAAGAGUGGUGGACAUGAGGAUCACCCAUGU			53.8	39.2
GAUAUGGAAACAUGUCAGAUCCUUACCGGUCGAGGACCGGUACGGCCGCCACUCGCAAAUAUUGUACAUGAGGAUCACCCAUGUA	13.1	13.6		
AUAAUGAGUGGUGGAUAGGUGAUCCUCUUACGAGGACCGGUACGGCCGCCACUCGAUAACAUGAGGAUCACCCAUGUAAUAAUAA	15.7	49.9		
UAUCGAGGUACAUGAGGAUCACCCAUGUAUCGAGGACCGGUACGGCCGCCACUCGAUAAUGGCGGAUCGUUAGUCCUCUUCGAUA	10.7	11.4		
AUAAAAGGGUUAUAUAGAUUUAGGUCCAGUCGAGGACCGGUACGGCCGCCACUCGUACUGAAAUACAUGAGGAUCACCCAUGUUA			21.8	22.7
GCAUCCUAGUCGGCCGCCACUGGUACGAACACCUUCACCCGUGUGCACAUGAGGAUCACCCAUGUCAGGACCGGGACUAGGAUGC			9.36	9.66
UCGUUUUAGUCGGCCGCCACUGAACUCAUGUUCAACAUGAGGAUCACCCAUGUACCUUAUUUUAACAGGACCGGGACGUAAUAGA	123	97.5		
ACAUGAGGAUCACCCAUGUACAUCACCCGACGAGGACCGGUACGGCCGCCACUCGGGUAUAUAUAUACAUCGGGUGAUUUUACGU			18.5	18
AGAUUCGACACGGCCGCCACUCGUGCCGGAUUACCGAGUGUCGAACAUGAGGAUCACCCAUGUACGAGGACCGGGUGUUGAGUCU	37.7	262		
